Results published in ChEMBL document CHEMBL1125301, “1-(2-Aminoethyl)-3-methyl-8,9-dihydropyrano[3,2-e]indole: a rotationally restricted phenolic analog of the neurotransmitter serotonin and agonist selective for serotonin (5-HT2-type) receptors” (J Med Chem, 1992).
pIC50: −log10 of the molar value.

Tests used:
[1] = target: T1, Serotonin 2 (5-HT2) receptor (Rattus norvegicus, UniProt P30994+P08909+P14842); assay: Compound was evaluated for binding affinity towards 5-hydroxytryptamine 2 receptor in rat anterior cortex using [125I]DOI as radioligand
Procedure, shortened: (§1)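 Competition binding against the named radioligand on the native tissue membranes shown, radioligand at roughly its K_D for the binding system; procedures otherwise follow earlier published methods.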

[2] = target: T1, Serotonin 2 (5-HT2) receptor; assay: Compound was evaluated for binding affinity towards 5-hydroxytryptamine 2 receptor in rat anterior cortex using [3H]ketanserin as radioligand; procedure, shortened: as §1
[3] = target: T2, 5-hydroxytryptamine receptor 1A (Rattus norvegicus, UniProt P19327); assay: Compound was evaluated for binding affinity towards 5-hydroxytryptamine 1A receptor in rat cortex using [3H]-8-OH-DPAT as radioligand; procedure, shortened: as §1
T2 sequence (P19327 whole entry): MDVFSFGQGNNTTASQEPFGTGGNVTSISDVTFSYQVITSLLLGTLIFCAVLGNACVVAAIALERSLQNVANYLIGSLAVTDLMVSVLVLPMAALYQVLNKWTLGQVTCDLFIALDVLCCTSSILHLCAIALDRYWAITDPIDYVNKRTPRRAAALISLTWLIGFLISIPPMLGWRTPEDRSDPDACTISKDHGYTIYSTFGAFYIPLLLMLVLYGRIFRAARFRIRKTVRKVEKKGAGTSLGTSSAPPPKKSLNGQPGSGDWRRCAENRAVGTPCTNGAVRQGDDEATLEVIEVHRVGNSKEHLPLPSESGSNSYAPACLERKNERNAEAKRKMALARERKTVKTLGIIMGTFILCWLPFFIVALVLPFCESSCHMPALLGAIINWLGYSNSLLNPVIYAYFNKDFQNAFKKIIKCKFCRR

Row | Structure (SMILES) | IC50 [1] | IC50 [2] | pIC50 [3]
1 | CN(C)CCc1c[nH]c2cc3c(cc12)OCCC3 | 920 nM | 5900 nM | 5.92
2 | CN(C)CCc1cn(C)c2ccc3c(c12)CCCO3 | 81 nM | 1000 nM | 5.27
3 | Cn1cc(CCN)c2c3c(ccc21)OCCC3 | 14 nM | 800 nM | –
4 | COc1ccc2[nH]cc(CCN(C)C)c2c1 [MEBUFOTENIN] | – | – | 7.96
5 | NCCc1c[nH]c2ccc3c(c12)CCCO3 | 14 nM | 2200 nM | 6.21
